ChEMBL document CHEMBL3259684, “Dual inhibition of the α-glucosidase and butyrylcholinesterase studied by molecular field topology analysis” (Eur J Med Chem, 2014)

What was measured:
Cholinesterase = Cholinesterase (Homo sapiens, UniProt P06276); experiment: Inhibition of BChE (unknown origin) using BCh iodide as substrate preincubated for 15 mins prior to substrate addition measured after 10 mins by Ellman's method
[1] = Inhibition of yeast alpha-glucosidase type 3 using p-nitrophenyl-alpha-D-glucopyranoside as substrate preincubated with substrate for 5 mins prior to enzyme challenge for 30 mins by absorbance analysis; design: species or system Saccharomyces cerevisiae
How it was run: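 Yeast enzyme at 0.1 units/ml in pH 6.8 potassium phosphate/MgCl2 buffer; substrate stock 6 mmol/L. Compound (sample solution 0.6 mg/ml in DMSO) mixed with buffer, water and substrate, held 5 min at 37 °C, then enzyme added; reaction 30 min at 37 °C, stopped with 0.4 mol/L glycine buffer pH 10; p-nitrophenol read at 410 nm. Deoxynojirimycin as reference inhibitor.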

Cholinesterase, sequence (P06276 whole entry): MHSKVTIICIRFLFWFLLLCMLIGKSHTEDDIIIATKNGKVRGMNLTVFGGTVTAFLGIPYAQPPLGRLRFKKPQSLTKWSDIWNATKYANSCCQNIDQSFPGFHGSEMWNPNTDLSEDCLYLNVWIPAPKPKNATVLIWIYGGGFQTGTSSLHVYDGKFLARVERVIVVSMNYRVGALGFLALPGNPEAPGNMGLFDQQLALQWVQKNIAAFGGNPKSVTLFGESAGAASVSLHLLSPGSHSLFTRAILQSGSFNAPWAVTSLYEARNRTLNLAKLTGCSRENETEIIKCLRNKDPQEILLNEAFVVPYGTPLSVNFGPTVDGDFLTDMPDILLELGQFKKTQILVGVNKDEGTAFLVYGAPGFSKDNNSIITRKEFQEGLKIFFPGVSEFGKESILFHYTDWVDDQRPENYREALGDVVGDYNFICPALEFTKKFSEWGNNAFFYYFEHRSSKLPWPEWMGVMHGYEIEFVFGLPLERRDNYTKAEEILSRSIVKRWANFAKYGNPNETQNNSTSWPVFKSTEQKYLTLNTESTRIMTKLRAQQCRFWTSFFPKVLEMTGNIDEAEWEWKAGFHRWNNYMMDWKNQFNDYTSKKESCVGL

| Compound | IC50 (Cholinesterase) [µM] | IC50 [1] [µM] |
| --- | --- | --- |
| O=C(/C=C/c1ccccc1)c1ccccc1 [CHALCONE] | 87 | – |
| COc1cccc(/C=C/C(=O)c2ccccc2)c1 | 32 | 151 |
| COc1ccc(/C=C/C(=O)c2ccccc2)cc1 [4-METHOXY CHALCONE] | 42 | – |
| OC1(c2cn(-c3ccncc3)nn2)CCCCC1 | 385 | 520 |
| OC1(c2cn(-c3cccc(Cl)c3)nn2)CCCCC1 | 512 | 1390 |
| CCSc1ccccc1-c1cnc(-c2ccsc2)[nH]1 | 0.1 | – |
| c1ccc(C2=Nc3ccccc3SC(c3cccs3)C2)cc1 (stereo unspecified) | 9.1 | – |
| COc1ccc(C(=O)/C=C/c2ccc(N)cc2)cc1 | – | 20.2 |
| CCCCCCCCCCCCCCCCn1cc(C2(O)CCCCC2)nn1 | 500 | 1190 |
| OC1(c2cn(-c3ccc(Cl)cc3)nn2)CCCCC1 | 294 | 1390 |
| O=[N+]([O-])c1ccccc1-n1cc(-c2ccccc2)nn1 | – | 6760 |
| Brc1ccc(-n2cc(-c3ccccc3)nn2)cc1 | 375 | 409 |
| OC1(c2cn(-c3ccc(Br)cc3)nn2)CCCCC1 | 298 | 325 |
| COc1cccc(/C=C/C(=O)c2ccccc2O)c1 | – | 130 |
| Oc1ccc(C2=Nc3ccccc3SC(c3cccc(O)c3)C2)cc1 (stereo unspecified) | 4.7 | – |
| Oc1ccc(C2=Nc3ccccc3SC(c3cccs3)C2)cc1 (stereo unspecified) | 3.97 | – |
| COc1ccccc1/C=C/C(=O)c1ccccc1 | 27 | – |
| O=C(On1cc(C2(O)CCCCC2)nn1)c1ccccc1 | 248 | 1090 |
| Clc1ccc(-n2cc(-c3ccccc3)nn2)cc1 | 555 | 378 |
| N#Cc1cc([N+](=O)[O-])ccc1-n1cc(C2(O)CCCCC2)nn1 | 42.4 | 49.7 |
| CC(=O)c1ccc(-n2cc(C3(O)CCCCC3)nn2)cc1 | 450 | 1560 |
| COc1cccc(-n2cc(C3(O)CCCCC3)nn2)c1 | 83.3 | 245 |
| O=[N+]([O-])c1ccccc1-n1cc(C2(O)CCCCC2)nn1 | 333 | 1710 |
| Clc1ccccc1-n1cc(-c2ccccc2)nn1 | 41.3 | 57.2 |
| COc1cccc(/C=C/C(=O)c2ccc(N)cc2)c1 | – | 93 |
| O=[N+]([O-])c1cccc(-n2cc(C3(O)CCCCC3)nn2)c1 | 585 | 862 |
| Oc1ccccc1C1=Nc2ccccc2SC(c2ccccc2)C1 (stereo unspecified) | 62 | 12.8 |

| Compound | IC50 (Cholinesterase) [µM] | IC50 [1] [µM] |
| --- | --- | --- |
| CC(=O)c1cccc(-n2cc(C3(O)CCCCC3)nn2)c1 | 452 | 320 |
| CC(=O)c1cccc(-n2cc(-c3ccccc3)nn2)c1 | 451 | 265 |
| O=C(/C=C/c1ccc([N+](=O)[O-])cc1)c1ccccc1 | 32 | 3850 |
| CCCCCCCCCCCCCCCCn1cc(-c2ccccc2)nn1 | 454 | 370 |
| O=C(/C=C/c1ccccc1O)c1ccccc1O | 13 | 49.4 |
| O=C(/C=C/c1ccccc1)c1ccccc1O [2'-HYDROXYCHALCONE] | 84 | 15 |
| Cc1ccc(-n2cc(C3(O)CCCCC3)nn2)c(Cl)c1 | 65.5 | 366 |
| Nc1ccc(C(=O)/C=C/c2ccccc2Br)cc1 | 26 | – |
| O=C(/C=C/c1ccccc1O)c1ccccc1 | 105 | – |
| O=C(/C=C/c1ccc2c(c1)OCO2)c1ccccc1 | – | 1870 |
| O=[N+]([O-])c1cccc(-n2cc(-c3ccccc3)nn2)c1 | 499 | 520 |
| O=C(/C=C/c1ccc2c(c1)OCO2)c1ccccc1O | – | 151 |
| Oc1ccccc1C1=Nc2ccccc2SC(c2ccc(F)cc2)C1 (stereo unspecified) | 14 | 12 |
| Cc1ccc(C2CC(c3cccc(O)c3)=Nc3ccccc3S2)c(C)c1 (stereo unspecified) | 19.7 | – |
| O=[N+]([O-])c1ccc(-n2cc(-c3ccccc3)nn2)cc1 | 250 | 235 |
| O=[N+]([O-])c1ccc(C2CC(c3ccccc3O)=Nc3ccccc3S2)cc1 (stereo unspecified) | 57 | – |
| OC1(c2cn(-c3ccccc3Cl)nn2)CCCCC1 | 430 | 370 |
| Oc1ccccc1C1=Nc2ccccc2SC(c2ccc(Cl)cc2)C1 (stereo unspecified) | – | 18 |
| COC(=O)Cn1cc(C2(O)CCCCC2)nn1 | 362 | 255 |
| COC(=O)Cc1ccc(-n2cc(C3(O)CCCCC3)nn2)cc1 | 568 | 812 |
| O=[N+]([O-])c1ccc(-n2cc(C3(O)CCCCC3)nn2)cc1 | 409 | 320 |
| Cc1ccc(C2CC(c3ccccc3O)=Nc3ccccc3S2)cc1 (stereo unspecified) | 14 | 12 |
| CCCCCCCCc1ccc(-n2cc(C3(O)CCCCC3)nn2)cc1 | 43.6 | 658 |
| COc1ccc(C2CC(c3ccccc3O)=Nc3ccccc3S2)cc1 (stereo unspecified) | – | 11.9 |
| c1ccc(C2=Nc3ccccc3SC(c3ccccc3)C2)cc1 (stereo unspecified) | – | 33 |
| CC(=O)c1ccccc1-n1cc(-c2ccccc2)nn1 | 295 | 313 |
